Measured values taken from ChEMBL document CHEMBL4689842, “EUbOPEN Chemogenomics Library wave 1” (2021).
“And” between values parts separate entries of the source, which are not always exact repeats. Equal values may be shown once.

Tested on: Fibroblast
Assay: Multiplex assay against human fibroblast
Type: toxicity, cell-based
Outline: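 Cells were classed with CellPathfinder machine-learning gating, first as Hoechst high-intensity objects or normal cells, then (normal cells) as healthy, pyknosed or fragmented nuclei, and finally (pyknosed cells) as mitotic or apoptotic. Staining of live cells at seeding used Hoechst33342, BioTracker Green Microtubule Cytoskeleton Dye, MitoTracker Red and Annexin V Alexa Fluor 680, with imaging on a CQ1 microscope at 37°C and 5% CO2 after compound addition. Tubulin, mitochondrial-mass and membrane-permeability phenotypes are per cents of healthy-nucleus cells.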

[1] = 12 h, 1 µM, compound concentration 1 uM, replicate 1
[2] = 12 h, 1 µM, compound concentration 1 uM, replicate 2
[3] = 12 h, 10 µM, compound concentration 10 uM, replicate 1
[4] = 12 h, 10 µM, compound concentration 10 uM, replicate 2
[5] = 24 h, 1 µM, compound concentration 1 uM, replicate 1
[6] = 24 h, 1 µM, compound concentration 1 uM, replicate 2
[7] = 24 h, 10 µM, compound concentration 10 uM, replicate 1
[8] = 24 h, 10 µM, compound concentration 10 uM, replicate 2

CNCc1ccc(-c2cc(-c3nc(-c4ccc(S(=O)(=O)C(C)C)cc4)cnc3N)on2)cc1 [BERZOSERTIB]
Population Apoptotic (%) [1]: 45% and 78% | Population Fragmented Nuclei (%) [1]: 22% and 31% | Population Hoechst High Intensity Objects (%) [1]: 63% and 99% | Population Membrane Permeable-Phenotype (%) [1]: 1% | Population Mitochondria Different-Phenotype (%) [1]: 0% | Population Mitotic Cells (%) [1]: 54% and 21% | Population Pyknosed Nuclei (%) [1]: 54% and 63% | Population Apoptotic (%) [2]: 47% and 100% | Population Fragmented Nuclei (%) [2]: 47% and 96% | Population Hoechst High Intensity Objects (%) [2]: 68% and 95% | Population Membrane Permeable-Phenotype (%) [2]: 14% and 0% | Population Mitochondria Different-Phenotype (%) [2]: 4% | Population Tubulin-Different-Phenotype (%) [2]: 0% | Population Apoptotic (%) [3]: 51% and 76% | Population Fragmented Nuclei (%) [3]: 24% and 41% | Population Healthy Nuclei (%) [3]: 21% | Population Hoechst High Intensity Objects (%) [3]: 64% and 99% | Population Membrane Permeable-Phenotype (%) [3]: 5% | Population Mitochondria Different-Phenotype (%) [3]: 1% | Population Mitotic Cells (%) [3]: 48% and 23% | Population Pyknosed Nuclei (%) [3]: 54% | Population Tubulin-Different-Phenotype (%) [3]: 8% | Total Cell Count [3]: 976 and 2548 | Population Apoptotic (%) [4]: 48% and 100% | Population Fragmented Nuclei (%) [4]: 54% and 93% | Population Hoechst High Intensity Objects (%) [4]: 69% and 96% | Population Membrane Permeable-Phenotype (%) [4]: 12% and 0% | Population Mitochondria Different-Phenotype (%) [4]: 6% and 0% | Population Tubulin-Different-Phenotype (%) [4]: 3% and 0% | Population Fragmented Nuclei (%) [5]: 66% and 26% | Population Hoechst High Intensity Objects (%) [5]: 99% and 67% | Population Membrane Permeable-Phenotype (%) [5]: 0% and 1% | Population Mitochondria Different-Phenotype (%) [5]: 0% | Population Mitotic Cells (%) [5]: 100% and 57% | Population Pyknosed Nuclei (%) [5]: 33% and 40% | Population Tubulin-Different-Phenotype (%) [5]: 0% | Population Apoptotic (%) [6]: 37% and 100% | Population Fragmented Nuclei (%) [6]: 53% and 94% | Population Hoechst High Intensity Objects (%) [6]: 69% and 96% | Population Membrane Permeable-Phenotype (%) [6]: 25% | Population Mitochondria Different-Phenotype (%) [6]: 12% | Population Fragmented Nuclei (%) [7]: 0% and 19% | Population Hoechst High Intensity Objects (%) [7]: 100% and 68% | Population Membrane Permeable-Phenotype (%) [7]: 0% and 8% | Population Mitochondria Different-Phenotype (%) [7]: 0% | Population Tubulin-Different-Phenotype (%) [7]: 0% | Population Apoptotic (%) [8]: 54% | Population Fragmented Nuclei (%) [8]: 93% and 42% | Population Hoechst High Intensity Objects (%) [8]: 97% and 74% | Population Mitochondria Different-Phenotype (%) [8]: 7% | Population Mitotic Cells (%) [8]: 45% | Population Pyknosed Nuclei (%) [8]: 33% | Population Tubulin-Different-Phenotype (%) [8]: 11%
